ChEMBL document CHEMBL1122654, “Phosphorus analogues of gamma-aminobutyric acid, a new class of anticonvulsants” (J Med Chem, 1984)
Calls of active or inactive are those of the source.

What was measured:
[1] = Partition coefficient (logP); assay type: physicochemical; settings: octanol/water
[2] = biological target: T1, GABA-A receptor; anion channel (Rattus norvegicus) (UniProt O09028+P15431+P18506+P18508+P19969+P20236+P23574+P23576+P28471+P28473+P30191+P62813+P63079+P63138+Q91ZM7+Q9ES14); test: Displacement of [3H]GABA from Gamma-aminobutyric acid A receptor binding sites in brain homogenates (relative to 1 mM GABA) at 100 uM; assay type: tissue-based
Procedure, shortened: (§1)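 Male Sprague-Dawley rat brain, frozen, homogenized in 50 mM Tris-citrate (pH 7.1 at 4 °C). Membranes treated with 0.05% Triton X-100 for 30 min at 37 °C and resuspended at 0.5–1.0 mg/mL protein. Incubated with 8 nM [3H]GABA for 5 min at 4 °C, stopped by centrifugation, and counted by scintillation. Test concentration 100 µM. Expressed as percent of the inhibition given by 1 mM GABA. Mean of two experiments, each in triplicate.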

Mus musculus [3] = test: In vivo anticonvulsant activity against pentylene tetrazole seizure threshold(SMC) in mice 0.5 hr after sc administration; inactive at 600 mg/kg; assay type: functional, organism-based; set-up: dose 600 mg/kg
[4] = biological target: T1, GABA-A receptor; anion channel (Rattus norvegicus); test: Displacement of [3H]-GABA from Gamma-aminobutyric acid A receptor binding sites in brain homogenates (relative to 1 mM GABA) at 100 uM; assay type: tissue-based; procedure, shortened: as §1
Mus musculus [5] = test: In vivo anticonvulsant activity against electric shock induced seizures(MES) in mice 4 hr after ip administration; inactive at 600 mg/kg; assay type: functional, organism-based; set-up: dose 600 mg/kg
Mus musculus [6] = test: In vivo neurotoxicity at 600 mg/kg, number of animals exhibiting neurotoxicity in the rotarod test / number of animals tested 4 hr; assay type: toxicity, organism-based; set-up: dose 600 mg/kg
[7] = biological target: GABA B receptor (Rattus norvegicus) (UniProt Q9Z0U4+O88871); test: (§2) Displacement of [3H]GABA from GABA-B binding sites in brain homogenates (relative to 100 uM baclofen) at 100 uM; assay type: tissue-based
Procedure, shortened: (§3)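 Rat brain membrane binding (male Sprague-Dawley) using 10 nM [3H]GABA, with 100 µM isoguvacine present to block GABA-A sites. Test concentration 100 µM. Percent inhibition expressed relative to 100 µM baclofen. Mean of two separate experiments, each in triplicate.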

Mus musculus [8] = test: In vivo anticonvulsant activity against pentylene tetrazole seizure threshold(SMC) in mice 4 hr after sc administration; inactive at 600 mg/kg; assay type: functional, organism-based; set-up: dose 600 mg/kg
Mus musculus [9] = test: In vivo neurotoxicity at 600 mg/kg, number of animals exhibiting neurotoxicity in the rotarod test / number of animals tested at 0.5 hr; assay type: toxicity, organism-based; set-up: dose 600 mg/kg
Mus musculus [10] = test: In vivo anticonvulsant activity against electric shock induced seizures(MES) in mice 0.5 hr after ip administration; inactive at 600 mg/kg; assay type: functional, organism-based; set-up: dose 600 mg/kg
Mus musculus [11] = test: In vivo anticonvulsant activity against electric shock induced seizures(MES) in mice 0.5 hr after ip administration; active at 300 mg/kg; assay type: functional, organism-based; set-up: dose 300 mg/kg
Mus musculus [12] = test: In vivo anticonvulsant activity against pentylene tetrazole seizure threshold(SMC) in mice 0.5 hr after sc administration; active at 600 mg/kg; assay type: functional, organism-based; set-up: dose 600 mg/kg
Mus musculus [13] = test: In vivo anticonvulsant activity against electric shock induced seizures(MES) in mice 4 hr after ip administration; active at 300 mg/kg; assay type: functional, organism-based; set-up: dose 300 mg/kg
Mus musculus [14] = test: In vivo neurotoxicity at 600 mg/kg, number of animals exhibiting neurotoxicity in the rotarod test / number of animals tested at 0.5 hr; 0/4; assay type: toxicity, organism-based; set-up: dose 600 mg/kg
Mus musculus [15] = test: In vivo neurotoxicity at 600 mg/kg, number of animals exhibiting neurotoxicity in the rotarod test / number of animals tested 4 hr; 0/2; assay type: toxicity, organism-based; set-up: dose 600 mg/kg
Mus musculus [16] = test: In vivo neurotoxicity at 600 mg/kg, number of animals exhibiting neurotoxicity in the rotarod test / number of animals tested at 0.5 hr; 1/4; assay type: toxicity, organism-based; set-up: dose 600 mg/kg
Mus musculus [17] = test: In vivo anticonvulsant activity against electric shock induced seizures(MES) in mice 0.5 hr after ip administration; ++ indicates activity at 300 mg/kg.; assay type: functional, organism-based; set-up: dose 300 mg/kg
Mus musculus [18] = test: In vivo neurotoxicity at 600mg/kg, number of animals exhibiting neurotoxicity in the rotarod test / number of animals tested 0.5 hr; 4/4; assay type: toxicity, organism-based
Mus musculus [19] = test: In vivo neurotoxicity at 600 mg/kg, number of animals exhibiting neurotoxicity in the rotarod test / number of animals tested 4 hr; 1/2; assay type: toxicity, organism-based; set-up: dose 600 mg/kg
Mus musculus [20] = test: In vivo anticonvulsant activity against electric shock induced seizures(MES) in mice 4 hr after ip administration; + indicates activity at 600 mg/kg.; assay type: functional, organism-based; set-up: dose 600 mg/kg
Mus musculus [21] = test: In vivo anticonvulsant activity against pentylene tetrazole seizure threshold(SMC) in mice 0.5 hr after sc administration; + indicates activity at 600 mg/kg.; assay type: functional, organism-based; set-up: dose 600 mg/kg
Mus musculus [22] = test: In vivo anticonvulsant activity against pentylene tetrazole seizure threshold(SMC) in mice 4 hr after sc administration; + indicates activity at 600 mg/kg.; assay type: functional, organism-based; set-up: dose 600 mg/kg
Mus musculus [23] = test: In vivo anticonvulsant activity against pentylene tetrazole seizure threshold(SMC) in mice 4 hr after sc administration; - indicates inactive at 600 mg/kg; assay type: functional, organism-based; set-up: dose 600 mg/kg
Mus musculus [24] = test: In vivo anticonvulsant activity against pentylene tetrazole seizure threshold(SMC) in mice 0.5 hr after sc administration; +++ indicates activity at 100 mg/kg; assay type: functional, organism-based; set-up: dose 100 mg/kg
Mus musculus [25] = test: In vivo anticonvulsant activity against electric shock induced seizures(MES) in mice 4 hr after ip administration; + indicates activity at 600 mg/kg; assay type: functional, organism-based; set-up: dose 600 mg/kg
Mus musculus [26] = test: In vivo anticonvulsant activity against electric shock induced seizures(MES) in mice 0.5 hr after ip administration; + indicates activity at 600 mg/kg.; assay type: functional, organism-based; set-up: dose 600 mg/kg
Mus musculus [27] = test: In vivo anticonvulsant activity against electric shock induced seizures(MES) in mice 0.5 hr after ip administration; active at 600 mg/kg; assay type: functional, organism-based; set-up: dose 600 mg/kg
Rattus norvegicus = organism: Rattus norvegicus; test: as §2; assay type: tissue-based; procedure, shortened: as §3

## COP(=S)(OC)Oc1ccc([N+](=O)[O-])cc1 [METHYL PARATHIONE]
[1]
  logP: 2.51

## COP(=S)(OC)Oc1cccc(NC(C)=O)c1
[2]
  inhibition: inactive

## CC(=O)Nc1ccccc1OP(=O)(Oc1ccccc1)Oc1ccccc1
Mus musculus [3]
  Anticonvulsant activity: inactive
[4]
  inhibition: 54%
Mus musculus [5]
  Anticonvulsant activity: inactive
Mus musculus [6]
  Toxicity: Not Active
[7]
  inhibition: 36%
Mus musculus [8]
  Anticonvulsant activity: inactive
Mus musculus [9]
  Toxicity: Not Active
Mus musculus [10]
  Anticonvulsant activity: inactive

## CCOP(=O)(OCC)Oc1ccccc1NC(C)=O
Mus musculus [11]
  Anticonvulsant activity: active at 300 mg/kg
Mus musculus [12]
  Anticonvulsant activity: active at 300 mg/kg
Mus musculus [13]
  Anticonvulsant activity: active at 300 mg/kg

## COP(=S)(OC)Oc1ccc([N+](=O)[O-])c(Cl)c1 [CHLORTHION]
[1]
  logP: 3.45

## CCOP(=S)(OCC)Oc1ccc(SC)c(Cl)c1
[1]
  logP: 5.06

## Nc1cccc(P(=O)(O)O)c1
Mus musculus [14]
  Toxicity: 0
Mus musculus [15]
  Toxicity: 0

## CCOP(=O)(CCCN)OCC
Mus musculus [15]
  Toxicity: 0
Mus musculus [16]
  Toxicity: 1

## COP(=S)(OC)Oc1ccc([N+](=O)[O-])cc1Cl [DICAPTHON]
[1]
  logP: 3.44

## CCOP(=S)(OCC)Oc1ccc([N+](=O)[O-])cc1 [PARATHION]
[1]
  logP: 2.98

## CCOP(=O)(OCC)c1cccc(N)c1
Mus musculus [17]
  Anticonvulsant activity: activity at 300 mg/kg
Mus musculus [18]
  Toxicity: 4
Mus musculus [19]
  Toxicity: 1
Mus musculus [20]
  Anticonvulsant activity: activity at 300 mg/kg
Mus musculus [21]
  Anticonvulsant activity: activity at 300 mg/kg
Mus musculus [22]
  Anticonvulsant activity: activity at 300 mg/kg

## COP(=S)(OC)Oc1cc(C)c([N+](=O)[O-])c(C)c1
[1]
  logP: 3.89

## COP(=O)(OC)c1cccc(N)c1
Mus musculus [23]
  Anticonvulsant activity: inactive
Mus musculus [14]
  Toxicity: 0
Mus musculus [24]
  Anticonvulsant activity: Active
Mus musculus [25]
  Anticonvulsant activity: Active
[4]
  inhibition: 13%
Mus musculus [15]
  Toxicity: 0
[7]
  inhibition: 13%
Mus musculus [26]
  Anticonvulsant activity: Active

## CC1(C)COP(=S)(c2ccccc2)N1 (configuration not stated)
Mus musculus [27]
  Anticonvulsant activity: active at 600 mg/kg
[7]
  inhibition: 15%

## COP(=S)(OC)Oc1ccc([N+](=O)[O-])c(C(C)C)c1
[1]
  logP: 4.05

## COP(=O)(OC)Oc1ccc([N+](=O)[O-])c(C(C)C)c1
[1]
  logP: 2.57

## CC(C)(C)CC(C)(C)NP(=O)(Oc1ccccc1)Oc1ccccc1
Mus musculus [27]
  Anticonvulsant activity: active at 600 mg/kg
[7]
  inhibition: 65%

## COP(=O)(OC)Oc1ccc([N+](=O)[O-])c(C)c1 [FENITROXON]
[1]
  logP: 1.69

## COP(=O)(OC)Oc1cc(C)c([N+](=O)[O-])c(C)c1
[1]
  logP: 2.57

## COP(=O)(OC)Oc1ccc([N+](=O)[O-])cc1Cl
[1]
  logP: 1.83

## CCCCN1C(=O)CCP1(=O)c1ccccc1 (configuration not stated)
[4]
  inhibition: 17%
Rattus norvegicus
  inhibition: 67%
